Data: ChEMBL document CHEMBL4014307, “Diindolylmethane Derivatives: Potent Agonists of the Immunostimulatory Orphan G Protein-Coupled Receptor GPR84” (J Med Chem, 2017)
Calls of active or inactive are those of the source.

Key:
[1] = biological target: T1, G-protein coupled receptor 84 (Homo sapiens, UniProt Q9NQS5); assay: Agonist activity at Gi coupled human GPR84 expressed in CHO cells assessed as inhibition of forskolin-induced cAMP accumulation at 10 uM after 15 mins in presence of [3H]-cAMP by radiometric assay relative to decanoic acid; assay type: functional, cell-based
Method in brief: (§1)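 Forskolin (10 µM) added with or without test compound for 15 min. Cells lysed in hot (90 °C) EDTA/Triton X-100 solution. cAMP measured radiometrically with bovine adrenal binding protein and [³H]cAMP, expressed as % of forskolin-alone response.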

[2] = biological target: T1, G-protein coupled receptor 84; assay: Agonist activity at Gi coupled human GPR84 expressed in CHO cells assessed as inhibition of forskolin-induced cAMP accumulation after 15 mins in presence of [3H]-cAMP by radiometric assay; assay type: functional, cell-based; method in brief: as §1
[3] = biological target: T1, G-protein coupled receptor 84; assay: Agonist activity at human GPR84 expressed in CHO cells assessed as beta-arrestin recruitment after 90 mins by beta-galactosidase complementation assay; assay type: cell-based
Method in brief: (§2)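 CHO cells co-expressing human GPR84–β-galactosidase fragment and β-arrestin–complementary fragment, 20,000 per well. Compounds in DMSO (final ≤1 %) added for 90 min, then detection reagent for 60 min at rt; luminescence read. Three to five independent experiments in duplicate.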

[4] = biological target: T1, G-protein coupled receptor 84; assay: Agonist activity at human GPR84 expressed in CHO cells assessed as beta-arrestin recruitment at 10 uM after 90 mins by beta-galactosidase complementation assay relative to embelin; assay type: cell-based; method in brief: as §2
[5] = biological target: T1, G-protein coupled receptor 84; assay: Antagonist activity at Gi coupled human GPR84 expressed in CHO cells assessed as inhibition of decanoic acid-induced receptor activation at 10 uM; assay type: cell-based
[6] = biological target: T2, Free fatty acid receptor 1 (Homo sapiens, UniProt O14842); assay: Agonist activity at Gq protein coupled human FFAR1 expressed in human 1321N1 cells assessed as induction of intracellular calcium level at 10 uM measured at 1.2 secs time interval by Fluo-4-AM dye based fluorescence assay; assay type: functional, cell-based
Method in brief: (§3)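 1321N1 astrocytoma cells retrovirally expressing human FFAR1, 50,000 per well, loaded 60 min at rt in dark with 3 µM Fluo-4-AM and 0.06 % Pluronic F-127 in HBSS. Compounds at 10 µM final; antagonist mode uses 30 min preincubation before TUG-424 (final 1 µM). Fluorescence at 520 nm (excitation 485 nm), 90 reads at 1.2 s intervals. Normalized to TUG-424 at 10 µM (agonist) or 1 µM (antagonist).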

[7] = biological target: T3, Free fatty acid receptor 4 (Homo sapiens) (UniProt Q5NUL3); assay: Agonist activity at human FFAR4 expressed in CHO cells assessed as beta-arrestin recruitment at 10 uM after 90 mins by beta-galactosidase complementation assay; assay type: cell-based
T3 sequence (whole entry): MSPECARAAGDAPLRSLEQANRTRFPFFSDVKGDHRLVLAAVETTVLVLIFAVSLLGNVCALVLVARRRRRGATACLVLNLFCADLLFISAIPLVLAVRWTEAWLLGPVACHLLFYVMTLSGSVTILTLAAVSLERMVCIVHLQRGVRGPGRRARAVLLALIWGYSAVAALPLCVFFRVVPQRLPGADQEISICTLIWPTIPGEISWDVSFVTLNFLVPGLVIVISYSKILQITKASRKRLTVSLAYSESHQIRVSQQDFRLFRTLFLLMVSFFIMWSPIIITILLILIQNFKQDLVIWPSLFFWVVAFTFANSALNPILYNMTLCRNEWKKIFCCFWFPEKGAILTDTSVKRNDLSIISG
Method in brief: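 Human FFAR4 in CHO β-galactosidase complementation cells, 30,000 per well, serum-free F12 ~4 h before assay; final DMSO 1 %, compounds 10 µM. Agonist mode: 90 min with agonist, then detection 60 min rt dark; luminescence. 3–4 experiments in duplicate.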

[8] = biological target: T3, Free fatty acid receptor 4 (Homo sapiens); assay: Antagonist activity at human FFAR4 expressed in CHO cells assessed as inhibition of TUG-89-induced beta-arrestin recruitment at 10 uM preincubated for 30 mins followed by TUG-89 addition measured after 90 mins by beta-galactosidase complementation assay; assay type: cell-based
[9] = biological target: T2, Free fatty acid receptor 1; assay: Antagonist activity at Gq protein coupled human FFAR1 expressed in human 1321N1 cells assessed as inhibition of TUG-424-induced intracellular calcium level preincubated for 30 mins followed by TUG-424 addition measured at 1.2 secs time interval by Fluo-4-AM dye based fluorescence assay; assay type: functional, cell-based; method in brief: as §3
[10] = biological target: T1, G-protein coupled receptor 84; assay: Agonist activity at Gi coupled human GPR84 expressed in CHO cells assessed as inhibition of forskolin-induced cAMP accumulation up to 100 uM preincubated for 5 mins followed by forskolin addition measured after 15 mins in presence of [3H]-cAMP by radiometric assay; assay type: functional, cell-based
Method in brief: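 Concentration-response in CHO-hGPR84 cells. Compound preincubated 5 min, then forskolin 10 µM added for a further 15 min. Maximal forskolin-induced cAMP without agonist set as 100 %. […] Mean ± SEM of 3 independent experiments in duplicate.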

T2 sequence (O14842 whole entry): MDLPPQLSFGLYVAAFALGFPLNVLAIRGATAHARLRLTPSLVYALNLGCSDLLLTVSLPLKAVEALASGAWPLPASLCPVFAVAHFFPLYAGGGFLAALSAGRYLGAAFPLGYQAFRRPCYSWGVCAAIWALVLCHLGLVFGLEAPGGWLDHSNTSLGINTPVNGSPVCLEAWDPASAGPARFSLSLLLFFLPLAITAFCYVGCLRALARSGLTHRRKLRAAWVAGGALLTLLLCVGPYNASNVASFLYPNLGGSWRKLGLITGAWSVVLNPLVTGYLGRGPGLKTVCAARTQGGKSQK
T1 sequence (Q9NQS5 whole entry): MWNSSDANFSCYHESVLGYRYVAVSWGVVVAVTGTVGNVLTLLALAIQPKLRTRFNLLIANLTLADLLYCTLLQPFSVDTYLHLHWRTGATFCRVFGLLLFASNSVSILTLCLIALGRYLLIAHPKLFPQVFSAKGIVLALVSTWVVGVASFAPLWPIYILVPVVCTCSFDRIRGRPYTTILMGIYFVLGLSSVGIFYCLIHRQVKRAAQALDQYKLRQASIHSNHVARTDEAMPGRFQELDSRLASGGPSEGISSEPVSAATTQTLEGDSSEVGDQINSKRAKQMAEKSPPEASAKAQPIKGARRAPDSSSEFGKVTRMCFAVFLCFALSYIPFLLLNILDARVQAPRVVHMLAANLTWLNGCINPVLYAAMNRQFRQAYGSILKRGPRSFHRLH

Row | Emax [1] [%] | EC50 [2] [µM] | EC50 [3] [µM] | Emax [4] [%] | inhibition [5] | Activity [6] | Activity [7] | inhibition [8] | EC50 [9] [µM] | inhibition [10] | Structure (SMILES)
1 | 28 | ≥ 10 | > 10 | -5 | inactive | inactive | inactive | inactive | – | – | O=C(O)c1ccc2[nH]cc(Cc3c[nH]c4ccc(C(=O)O)cc34)c2c1
2 | – | – | – | – | – | – | – | – | – | inactive | c1ccc2c(c1)[nH]c1cc3c(cc12)[nH]c1ccccc13
3 | – | – | – | – | – | – | – | – | – | inactive | OCc1c[nH]c2ccccc12
4 | -17 | > 10 | > 10 | -22 | inactive | inactive | inactive | inactive | – | – | O=C1Nc2ccccc2/C1=C/c1c[nH]c2ccccc12
5 | 16 | > 10 | 7.29 | 167 | inactive | inactive | inactive | inactive | 8.89 | – | CC(C)C(c1c[nH]c2ccccc12)c1c[nH]c2ccccc12
6 | 112 | 0.987 | > 10 | 24 | – | inactive | inactive | inactive | – | – | Cc1cccc2[nH]cc(Cc3c[nH]c4cccc(C)c34)c12
7 | 4 | > 10 | 5.34 | 118 | inactive | inactive | inactive | inactive | – | – | Clc1ccc2c(Cc3c[nH]c4cc(Cl)ccc34)c[nH]c2c1
8 | 5 | > 10 | > 10 | 34 | inactive | inactive | inactive | inactive | – | – | CC(c1c[nH]c2cccc(F)c12)c1c[nH]c2cccc(F)c12
9 | -10 | > 10 | > 10 | 10 | inactive | inactive | inactive | inactive | – | – | c1ccc2c(C(c3c[nH]c4ccccc34)c3c[nH]c4ccccc34)c[nH]c2c1
10 | -5 | > 10 | > 10 | 3 | inactive | inactive | inactive | inactive | – | – | CC(c1c[nH]c2ccccc12)c1c[nH]c2ccccc12 [VIBRINDOLE A]
11 | 7 | > 10 | > 10 | -31 | inactive | inactive | inactive | inactive | – | – | COc1ccc2[nH]cc(C=C3C(=O)Nc4ccc(F)cc43)c2c1
12 | 119 | 0.365 to 0.369 | 1.2 | 103 | – | inactive | inactive | inactive | – | – | COc1ccc2[nH]cc(Cc3c[nH]c4ccc(OC)cc34)c2c1
13 | -37 | > 10 | > 10 | -3 | inactive | inactive | inactive | inactive | – | – | Cn1cc(Cc2cn(C)c3ccccc23)c2ccccc21

Further lines, the compound ahead of its results:

Row | Structure (SMILES) | Emax [1] [%] | EC50 [2] [µM] | EC50 [3] [µM] | Emax [4] [%] | inhibition [5] | Activity [6] | Activity [7] | inhibition [8] | EC50 [9] [µM] | inhibition [10]
14 | Cc1[nH]c2ccccc2c1Cc1c(C)[nH]c2ccccc12 | 42 | ≥ 10 | > 10 | 23 | inactive | inactive | inactive | inactive | – | –
15 | CCCC(c1c[nH]c2ccccc12)c1c[nH]c2ccccc12 | -24 | > 10 | 6.07 | 199 | inactive | inactive | inactive | inactive | 8.81 | –
16 | Oc1ccc(C(c2c[nH]c3ccccc23)c2c[nH]c3ccccc23)cc1 | 7 | > 10 | > 10 | -5 | inactive | inactive | inactive | inactive | – | –
17 | CCCCC(c1c[nH]c2ccccc12)c1c[nH]c2ccccc12 | -4 | > 10 | > 10 | -3 | inactive | inactive | inactive | inactive | – | –
18 | Cc1ccc2[nH]cc(Cc3c[nH]c4ccc(C)cc34)c2c1 | 45 | ≥ 10 | ≥ 10 | 49 | – | inactive | inactive | inactive | – | –
19 | Cc1ccc(C(c2c[nH]c3ccccc23)c2c[nH]c3ccccc23)cc1 | 2 | > 10 | > 10 | 10 | inactive | inactive | inactive | inactive | – | –
20 | Fc1cccc2[nH]cc(Cc3c[nH]c4cccc(F)c34)c12 | 110 | 0.328 | 1.23 | 108 | – | inactive | inactive | inactive | 6.49 | –
21 | O=C1Nc2ccccc2C1=Cc1ccc2[nH]ccc2c1 | -16 | > 10 | > 10 | -7 | inactive | inactive | inactive | inactive | – | –
22 | c1cnc2[nH]cc(Cc3c[nH]c4ncccc34)c2c1 | -12 | > 10 | 2.27 | 115 | inactive | inactive | inactive | inactive | – | –
23 | c1cc2c(c(C(c3c[nH]c4ccccc34)c3c[nH]c4ccccc34)c1)OCO2 | 0 | > 10 | > 10 | 7 | inactive | inactive | inactive | inactive | – | –
24 | COc1ccc2[nH]cc(Cc3c[nH]c4ccccc34)c2c1 | 97 | 1.89 | 6.47 | 110 | – | inactive | inactive | inactive | – | –
25 | Cn1cc(Cc2c[nH]c3ccccc23)c2ccccc21 | 43 | ≥ 10 | > 10 | 8 | inactive | inactive | inactive | inactive | – | –
26 | Fc1ccc2c(Cc3c[nH]c4cc(F)ccc34)c[nH]c2c1 | 89 | 0.625 | 7.53 | 48 | – | inactive | inactive | inactive | – | –
